Screening results as filed in PubChem.
T cruzi growth-1 – T. cruzi intracellular proliferation inhibitors, primary screen, cell-based, beta-gal Tulahuen parasites, NIH3T3 host, luminescence; T. cruzi beta-gal in NIH3T3, GalScreen luminescence, 90 h; inhibition, % at 8.34 µM; 77,000 tested, 5.9% active; AID 624255, 2012;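 active means mean inhibition above about 93%, with at least 55% of replicates each passing it, limit read from the data, passing the limit was not always enough; inconclusive means only one of those two conditions holds; inactive means neither condition holds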
IDH1 R132H inh – inhibitors of IDH1 R132H reductase, primary screen, biochemical, plate reader, single point; Isocitrate dehydrogenase [NADP] cytoplasmic (Homo sapiens), O75874; diaphorase/resazurin fluorescence, 60 min; inhibition, % at 10 µM; 70,000 tested, 0.18% active; in the data active means inhibition above about 34%; inconclusive means no clear call, values can overlap the other calls; inactive means below about 11%;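 further: 0% = DMSO and 100% = no enzyme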
GASC1 inh – inhibitors of GASC-1 (KDM4C) histone demethylase, primary screen, biochemical, single concentration HTS | 96,000 tested, 0.15% active | GST-KDM4C 2-372, H3K9me3 peptide, LANCE TR-FRET | inhibition, % at 12.5 µM | AID 720574, 2013 | Lysine-specific demethylase 4C (Homo sapiens), Q9H3R0;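 active means mean replicate inhibition above about 25%, with at least 55% of replicates also reaching it, limit read from the data, passing the limit was not always enough; inconclusive means only one of those two conditions met; inactive means neither condition met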
Target sequence (Q9H3R0 2-372 limits assumed): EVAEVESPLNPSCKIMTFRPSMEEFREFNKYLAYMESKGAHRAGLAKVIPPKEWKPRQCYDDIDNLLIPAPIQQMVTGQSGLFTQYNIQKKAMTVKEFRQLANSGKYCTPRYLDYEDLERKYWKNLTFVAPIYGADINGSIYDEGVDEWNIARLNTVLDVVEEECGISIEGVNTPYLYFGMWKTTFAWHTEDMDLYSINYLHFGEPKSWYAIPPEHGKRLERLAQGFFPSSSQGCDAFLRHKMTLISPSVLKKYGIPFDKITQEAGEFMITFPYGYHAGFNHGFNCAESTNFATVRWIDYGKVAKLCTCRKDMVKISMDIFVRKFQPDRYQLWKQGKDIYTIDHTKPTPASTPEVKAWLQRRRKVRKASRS
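Material: N-terminal GST-fused human GASC-1 (KDM4C) fragment, residues 2-372. Input: 10 nM enzyme. Incubation: enzyme reaction 30 min, then detection 60 min, both room temperature. Doses: one test concentration per compound. Read-out basis: inhibition from TR-FRET ratio decrease. Detection: LANCE TR-FRET, excitation 340 nm, emissions 618 and 671 nm.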
Pf Dd2 inh – P. falciparum Dd2 growth inhibitors, primary screen, SYBR Green fluorescence, single dose replicates; 72 h; stronger effect = lower value; activity change, % at 10 µM; 94,000 tested, 2.3% active; AID 1159554, 2015; in the data active means activity change below about -80%; inconclusive means no clear call, values can overlap the other calls
T cruzi growth-2 – T. cruzi intracellular proliferation inhibitors, confirmation, cell-based, NIH3T3 host, beta-gal parasite, luminescence, cherry-pick; shares compounds with T cruzi growth-1; T. cruzi beta-gal in NIH3T3, GalScreen luminescence, 90 h; inhibition, % at 8.35 µM; 5,600 tested, 72% active; AID 651739, 2012;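 active means mean replicate inhibition above about 95% and at least 55% of replicates individually reaching it, limit read from the data; inconclusive means only one of the two criteria is met; inactive means neither criterion is met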
T cruzi growth-3 – inhibitors of intracellular T. cruzi replication, confirmation, NIH3T3 host cells, beta-gal parasites, cherry-pick, set 2. AID 651740, 2012. T. cruzi beta-gal in NIH3T3, GalScreen luminescence, 90 h. inhibition, % at 2.09 µM. shares compounds with T cruzi growth-1. 5,600 tested, 21% active;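 active means mean inhibition above about 95%, with at least 55% of replicates also reaching it, limit read from the data; inconclusive means meets just one of the two conditions; inactive means meets neither condition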;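 further: plate controls were neutral control median for no effect and positive control median for full effect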
NIH3T3 tox – cytotoxicity in mouse NIH/3T3 fibroblasts, confirmation, cytotoxicity control for T. cruzi proliferation inhibitor project, cell-based, cherry-pick, single point. AID 651742, 2012. shares compounds with T cruzi growth-1. 5,600 tested, 14% active. cytotoxicity (signal decrease), % at 8.35 µM. NIH/3T3 viability, CellTiter-Glo ATP luminescence, 90 h;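 active means mean signal decrease across replicates above about 35% based on untreated-well scatter, with enough replicates individually passing, limit read from the data; inconclusive means no rule stated though some were filed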;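 further: 0% = median of neutral control wells and 100% = median of positive control wells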
NIH3T3 tox 2 – NIH/3T3 fibroblast cytotoxicity, confirmation, cytotoxicity control, cell-based, cherry-pick, single point, set 2. shares compounds with T cruzi growth-1. NIH/3T3 viability, CellTiter-Glo ATP luminescence, 90 h. inhibition, % at 24.9 µM. 5,600 tested, 56% active. AID 651744, 2012;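 active means mean loss of cell viability signal at or above a set limit, and enough replicates individually reaching it; inconclusive means meets only the mean limit or only the replicate share; inactive means meets neither condition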;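 further: 0% = median of neutral control wells and 100% = median of positive control wells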
* hit, by the source's call; u = inconclusive; x = no result given. An excerpt weighted towards active compounds, which were near 5.9% of everything screened.

SMILES	T cruzi growth-1	IDH1 R132H inh	GASC1 inh	Pf Dd2 inh	T cruzi growth-2	T cruzi growth-3	NIH3T3 tox	NIH3T3 tox 2
CCC(=O)NC[C@H]1[C@@H](c2ccc(-c3cccc(F)c3)cc2)[C@H](CO)N1C(=O)CC	30	x	-3	19	x	x	x	x
O=C(Nc1cc(F)ccc1F)N1CCCCN2[C@H](CO)[C@H](c3ccc(-c4cncnc4)cc3)[C@H]2C1	112*	x	0	9	107*	25	-3	-16
COCC(=O)N(C)C[C@@H]1Oc2cc(C#Cc3ccccc3)ccc2S(=O)(=O)N([C@@H](C)CO)C[C@H]1C	u	1	-1	-75	60	34	-6	21
CN(C)c1ccc2c(c1)[C@H]1C[C@H](CC(=O)NCc3ccc(-c4ccccc4)cc3)O[C@@H](CO)[C@H]1O2	114*	-1	4	-37	110*	102*	5	4
CC(=O)Nc1ccc2c(c1)C(=O)N(C)[C@H]1CC[C@@H](CC(=O)NCC3CC3)O[C@@H]1CO2	-21	x	-1	11	x	x	x	x
C[C@@H]1CN([C@@H](C)CO)C(=O)Cc2cc(NC(=O)Nc3ccc4c(c3)OCO4)ccc2O[C@@H]1CN(C)Cc1ccc(Oc2ccccc2)cc1	4	x	-1	-5	x	x	x	x
C[C@@H]1CN([C@@H](C)CO)C(=O)c2cccc(NC(=O)C3CC3)c2O[C@H]1CN(C)Cc1ccc(C(=O)Nc2ccccc2N)cc1	99*	1	-1	-54	106*	94	-9	6
COc1ccc2c3c([nH]c2c1)[C@@H](CO)NCC31CCN(C(=O)Nc2ccc(F)cc2)CC1	x	x	0	-17	x	x	x	x
CC(C)CC#Cc1cnc2c(c1)C(=O)N([C@@H](C)CO)C[C@@H](C)[C@@H](CN(C)Cc1ccc(F)cc1)O2	u	-1	0	-57	108*	58	5	57*
O=C(c1ccccc1)N1CC[C@@H]2[C@H](CO)Nc3ccc(C#Cc4ccccc4F)cc3[C@@H]21	105*	x	5	-30	104*	72	45*	106*
CCCn1cc(NC(=O)C2CC(c3ccccc3O)=NO2)cn1 (configuration not stated)	x	-1	x	x	x	x	x	x
O=C(Nc1ccccc1)N1CCCCN2[C@@H](CO)[C@@H](c3ccc(-c4ccccc4F)cc3)[C@@H]2C1	95	x	-2	-37	x	x	x	x
C[C@@H]1CN([C@@H](C)CO)C(=O)c2cc(C#Cc3ccccc3F)cnc2O[C@@H]1CN(C)S(=O)(=O)c1ccccc1	114*	0	-4	-31	99*	70	31	50*
CC(C)C1NC(=S)NC2=C1CCCC2 (configuration not stated)	x	0	x	x	x	x	x	x
CN1c2ccc(C3=CCCCC3)cc2[C@@H]2[C@@H](CCN2S(=O)(=O)c2ccccc2)[C@@H]1CO	105*	x	0	-17	96*	106*	33	78*
C[C@H]1CN([C@@H](C)CO)C(=O)c2cc(C3=CCCCC3)cnc2O[C@@H]1CN(C)Cc1cccc(F)c1	29	-2	0	-14	x	x	x	x
C/C=C/c1ccc([C@H]2[C@@H](C#N)N(c3ncc(CC)s3)[C@@H]2CO)cc1	99*	x	x	20	102*	67	-9	12
COCC#Cc1ccc([C@H]2[C@@H](CO)N3CCCCN(S(=O)(=O)c4ccccc4C)C[C@H]23)cc1	98*	x	-2	-62	98*	70	17	107*
